Tests used:
[1] = tested on: Influenza A virus; assay: (§1) Antiviral activity against Influenza A virus Port Chalmers/1/73 (H3N2) infected in ferret assessed as reduction in viral excretion by measuring hemagglutination units per ml at 13 mg/kg administered intranasally 7 times on day 0 and 9 times on day 1 to day 3 measured on day 4 relative to untreated control; type: functional
Procedure, shortened: (§2)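 Ferrets (700–1500 g, groups of three, untreated control group) were infected intranasally on day 0. Unanaesthetized animals received 0.2 mL of a 50 mg/mL solution in distilled water intranasally, from 2 h post-infection, hourly: 7 doses on day 0 and 9 daily on days +1 to +3. Nasal washings were titrated for hemagglutination with 0.5% washed chicken erythrocytes (HAU/mL) on days +2 to +4.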

[2] = tested on: Influenza A virus; assay: Antiviral activity against Influenza A virus Port Chalmers/1/73 (H3N2) infected in ferret assessed as reduction in rectal temperature at 8 to 16 mg/kg administered intranasally 7 times on day 0 and 9 times on day 1 to day 3 relative to untreated control; type: functional; conditions: dose mg/kg 8-16
Procedure, shortened: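 Infected ferrets (700–1500 g, groups of three, untreated controls) received hourly intranasal 0.2 mL of a 50 mg/mL aqueous solution: 7 doses on day 0 and 9 on days +1 to +3. Rectal temperature was recorded and readings >39.5 °C and >40.0 °C were counted on days +1 to +4.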

[3] = Solubility in water; type: physicochemical; conditions: buffer
[4] = tested on: Influenza A virus; assay: as §1, with “16” for “13”; type: functional; procedure, shortened: as §2
[5] = tested on: Mustela putorius furo; assay: Toxicity in ferret infected with Influenza A virus Port Chalmers/1/73 (H3N2) assessed as change in body weight at 13 mg/kg administered intranasally 7 times on day 0 and 9 times on day 1 to day 3 measured after 7 days relative to untreated control; type: organism-based; set-up: dose 13 mg/kg; conditions: in vivo, inhaled_or_intranasal, 168 h
Procedure, shortened: (§3)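 Infected ferrets (700–1500 g, groups of three, untreated controls) were dosed intranasally each hour with 0.2 mL of a 50 mg/mL solution in distilled water: 7 doses on day 0 and 9 on days +1 to +3. Body weight was recorded throughout and expressed as % change.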

[6] = tested on: Influenza A virus; assay: as §1, with “3” for “4”; type: functional; procedure, shortened: as §2
[7] = tested on: Influenza A virus; assay: as §1, with “at 16” for “at 13”, “day 2” for “day 3”, “day 2” for “day 4”; type: functional; procedure, shortened: as §2
[8] = tested on: Influenza A virus; assay: as §1, with “day 2” for “day 3”, “day 2” for “day 4”; type: functional; procedure, shortened: as §2
[9] = Stability in unbuffered aqueous solutions at pH >6 assessed as compound hydrolysis; type: physicochemical; conditions: unbuffered aqueous solution
[10] = Stability in unbuffered aqueous solutions at pH >6 assessed as compound decarboxylation; type: physicochemical
[11] = tested on: Mustela putorius furo; assay: Toxicity in ferret infected with Influenza A virus Port Chalmers/1/73 (H3N2) assessed as change in body weight at 8 mg/kg administered intranasally 7 times on day 0 and 9 times on day 1 to day 3 measured after 7 days relative to untreated control; type: organism-based; set-up: dose 8 mg/kg; conditions: in vivo, inhaled_or_intranasal, 168 h; procedure, shortened: as §3
[12] = tested on: Mustela putorius furo; assay: Toxicity in ferret infected with Influenza A virus Port Chalmers/1/73 (H3N2) assessed as change in body weight at 16 mg/kg administered intranasally 7 times on day 0 and 9 times on day 1 to day 3 measured after 7 days relative to untreated control; type: organism-based; set-up: dose 16 mg/kg; conditions: in vivo, inhaled_or_intranasal, 168 h; procedure, shortened: as §3
[13] = tested on: Influenza A virus; assay: as §1, with “16” for “13”, “3” for “4”; type: functional; procedure, shortened: as §2
[14] = tested on: Influenza A virus; assay: as §1, with “8” for “13”; type: functional; procedure, shortened: as §2
[15] = tested on: Influenza A virus; assay: as §1, with “at 8” for “at 13”, “day 2” for “day 3”, “day 2” for “day 4”; type: functional; procedure, shortened: as §2

In the case of `CNC1=NC(=O)C(C(C)c2cn(C(=O)OCC(C)(C)N(C)C)c3ccccc23)S1.Cl` (racemic), the Activity [1] is reported as less than 4 HAU/ml, the T [2] is reported as greater than 40 °C and the solubility [3] is reported as “soluble”. For the same compound, the Activity [4] was less than 4 HAU/ml, the Activity [5] was -3.3% and the Activity [6] was less than 4 HAU/ml. The Activity [7] was less than 4 HAU/ml, the Activity [8] was less than 4 HAU/ml and the Stability [9] was “Unstable”. For the same compound, the Stability [10] was “Unstable”, the Activity [11] was -0.4% and the Activity [12] was -3.2%. For the same compound, the Activity [13] was less than 4 HAU/ml, the Activity [14] was less than 4 HAU/ml and the Activity [15] was less than 4 HAU/ml.

Source: ChEMBL document CHEMBL3244172, “Easily hydrolyzable, water-soluble derivatives of (+/-)-alpha-5-[1-(indol-3-yl)ethyl]-2-methylamino-delta2-thiazoline-4-one, a novel antiviral compound” (J Med Chem, 1979)
